Data reported in ChEMBL document CHEMBL3865784 (Eur J Med Chem, 2016).

Tests used:
HCT-116 [1] = assay: Selectivity index, ratio of IC50 for NQO1-deficient mouse L929 cells to IC50 for human HCT116 cells expressing NQO1
Outline: (§1)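 Selectivity index is IC50 in the normal cells divided by IC50 in the cancer line. All IC50s come from 72 h MTT assays. Normal cells: V79 and L929 in DMEM, PBMC in RPMI with phytohaemagglutinin. Cancer lines in RPMI with 10% FBS, seeded at 0.1 × 10^6 (HL-60) or 0.7 × 10^5 cells/well (solid tumors). Absorbance 550 nm; nonlinear regression.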

L929 [2] = assay: Selectivity index, ratio of IC50 for NQO1-deficient mouse L929 cells to IC50 for human SF295 cells overexpressing NQO1
Outline: as §1, with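 “line.” for “line. All IC50s come from 72 h MTT assays.”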

Mus musculus = species on record: Mus musculus; assay: Cytotoxicity against NQO1-deficient mouse L929 cells assessed as reduction in cell viability after 72 hrs by MTT assay; assay type: toxicity, cell-based; settings: l929
[3] = Cytotoxicity against human MDA-MB-435 cells overexpressing NQO1 assessed as reduction in cell viability after 72 hrs by MTT assay; assay type: functional, cell-based; settings: MDA-MB-435, 72 h
Outline: (§2)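 Cancer lines from NCI, grown in RPMI 1640 with 10% FBS, 2 mM L-glutamine, penicillin/streptomycin, 37 °C, 5% CO2; seeded 0.1 × 10^6 cells/well (HL-60) or 0.7 × 10^5 cells/well (solid tumours). Compounds in DMSO, final 0.1% v/v; DMSO vehicle as negative control.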

[4] = Cytotoxicity against NQO1-deficient human PBMC assessed as reduction in cell viability after 72 hrs by MTT assay; assay type: toxicity, cell-based; settings: pbmc
[5] = Cytotoxicity against human OVCAR8 cells overexpressing NQO1 assessed as reduction in cell viability after 72 hrs by MTT assay; assay type: functional, cell-based; settings: OVCAR-8, 72 h; outline: as §2
HL-60 [6] = assay: Selectivity index, ratio of IC50 for NQO1-deficient human PBMC to IC50 for NQO1-deficient human HL60 cells
Outline: as §1, with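 “line.” for “line. All IC50s come from 72 h MTT assays.”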

L929 [7] = assay: Selectivity index, ratio of IC50 for NQO1-deficient mouse L929 cells to IC50 for NQO1-deficient human HL60 cells; assay type: functional
Outline: as §1, with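 “line.” for “line. All IC50s come from 72 h MTT assays.”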

[8] = Cytotoxicity against human PC3 cells overexpressing NQO1 assessed as reduction in cell viability after 72 hrs by MTT assay; assay type: functional, cell-based; settings: PC-3, 72 h
[9] = Cytotoxicity against human HCT116 cells expressing NQO1 assessed as reduction in cell viability after 72 hrs by MTT assay; assay type: functional, cell-based; settings: HCT-116, 72 h; outline: as §2
[10] = Cytotoxicity against human SF295 cells overexpressing NQO1 assessed as reduction in cell viability after 72 hrs by MTT assay; assay type: functional, cell-based; settings: SF-295, 72 h
HCT-116 [11] = assay: Selectivity index, ratio of IC50 for NQO1-deficient human PBMC to IC50 for human HCT116 cells expressing NQO1; outline: as §1
HL-60 [12] = assay: Selectivity index, ratio of IC50 for NQO1-deficient chinese hamster V79 cells to IC50 for NQO1-deficient human HL60 cells; assay type: functional
Outline: as §1, with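 “line.” for “line. All IC50s come from 72 h MTT assays.”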

[13] = Cytotoxicity against NQO1-deficient chinese hamster V79 cells assessed as reduction in cell viability after 72 hrs by MTT assay; assay type: toxicity, cell-based, Cricetulus griseus; settings: v79
HCT-116 [14] = assay: Selectivity index, ratio of IC50 for NQO1-deficient chinese hamster V79 cells to IC50 for human HCT116 cells expressing NQO1; outline: as §1
SF-295 [15] = assay: Selectivity index, ratio of IC50 for NQO1-deficient human PBMC to IC50 for human SF295 cells overexpressing NQO1
Outline: as §1, with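 “line.” for “line. All IC50s come from 72 h MTT assays.”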

[16] = Cytotoxicity against NQO1-deficient human HL60 cells assessed as reduction in cell viability after 72 hrs by MTT assay; assay type: functional, cell-based; settings: HL-60, 72 h; outline: as §2
SF-295 [17] = assay: Selectivity index, ratio of IC50 for NQO1-deficient chinese hamster V79 cells to IC50 for human SF295 cells overexpressing NQO1
Outline: as §1, with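 “line.” for “line. All IC50s come from 72 h MTT assays.”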

OVCAR-8 [18] = assay: Selectivity index, ratio of IC50 for NQO1-deficient human PBMC to IC50 for human OVCAR8 cells overexpressing NQO1; outline: as §1
L929 [19] = assay: Selectivity index, ratio of IC50 for NQO1-deficient mouse L929 cells to IC50 for human OVCAR8 cells overexpressing NQO1
Outline: as §1, with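 “line.” for “line. All IC50s come from 72 h MTT assays.”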

[20] = Selectivity index, ratio of IC50 for NQO1-deficient human PBMC to IC50 for human MDA-MB-435 cells overexpressing NQO1
Outline: as §1, with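 “line.” for “line. All IC50s come from 72 h MTT assays.”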

V79 [21] = assay: Selectivity index, ratio of IC50 for NQO1-deficient chinese hamster V79 cells to IC50 for human PC3 cells overexpressing NQO1
Outline: as §1, with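 “line.” for “line. All IC50s come from 72 h MTT assays.”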

L929 [22] = assay: Selectivity index, ratio of IC50 for NQO1-deficient mouse L929 cells to IC50 for human MDA-MB-435 cells overexpressing NQO1
Outline: as §1, with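 “line.” for “line. All IC50s come from 72 h MTT assays.”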

OVCAR-8 [23] = assay: Selectivity index, ratio of IC50 for NQO1-deficient chinese hamster V79 cells to IC50 for human OVCAR8 cells overexpressing NQO1; outline: as §1
V79 [24] = assay: Selectivity index, ratio of IC50 for NQO1-deficient chinese hamster V79 cells to IC50 for human MDA-MB-435 cells overexpressing NQO1
Outline: as §1, with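 “line.” for “line. All IC50s come from 72 h MTT assays.”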

L929 [25] = assay: Selectivity index, ratio of IC50 for NQO1-deficient mouse L929 cells to IC50 for human PC3 cells overexpressing NQO1
Outline: as §1, with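 “line.” for “line. All IC50s come from 72 h MTT assays.”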

PC-3 = assay: Selectivity index, ratio of IC50 for NQO1-deficient human PBMC to IC50 for human PC3 cells overexpressing NQO1
Outline: as §1, with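 “line.” for “line. All IC50s come from 72 h MTT assays.”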

SMILES	Ratio IC50 (HCT-116 [1])	Ratio IC50 (L929 [2])	IC50 (Mus musculus) [nM]	IC50 [3] [nM]	IC50 [4] [nM]	IC50 [5] [nM]	Ratio IC50 (HL-60 [6])	Ratio IC50 (L929 [7])	IC50 [8] [nM]	IC50 [9] [nM]	IC50 [10] [nM]	Ratio IC50 (HCT-116 [11])	Ratio IC50 (HL-60 [12])	IC50 [13] [nM]	Ratio IC50 (HCT-116 [14])	Ratio IC50 (SF-295 [15])	IC50 [16] [nM]	Ratio IC50 (V79 [21])	Ratio IC50 (L929 [25])	Ratio IC50 (PC-3)	further results
O=C1C=C(NCc2cn(C[Se]c3ccccc3)nn2)C(=O)c2ccccc21	2.2	3.9	3830	3090	4750	1890	4.2	3.3	2080	1720	970	2.7	3.5	3990	2.3	4.8	1130	–	–	–	Ratio IC50 (SF-295 [17]): 4.1
[N-]=[N+]=NCC1CC2=C(O1)C(=O)c1ccccc1C2=O (stereo not given)	8.9	6.1	2150	200	3210	350	10.3	6.9	390	240	350	13.3	7.9	2470	10.2	9.1	310	6.3	5.5	8.2	Ratio IC50 (OVCAR-8 [18]): 9.1; Ratio IC50 (L929 [19]): 6.1; Ratio IC50 [20]: 16; Ratio IC50 (L929 [22]): 10.7; Ratio IC50 (OVCAR-8 [23]): 7; Ratio IC50 (V79 [24]): 12.3; Ratio IC50 (SF-295 [17]): 7
[N-]=[N+]=NCC1CC2=C(O1)c1ccccc1C(=O)C2=O (stereo not given)	–	2.7	1060	390	1800	350	–	1.2	510	630	390	2.8	1	820	1.3	4.6	820	1.6	2	3.5	Ratio IC50 (OVCAR-8 [18]): 5.1; Ratio IC50 (L929 [19]): 3; Ratio IC50 [20]: 4.6; Ratio IC50 (L929 [22]): 2.7; Ratio IC50 (OVCAR-8 [23]): 2.3; Ratio IC50 (V79 [24]): 2.1
O=C1C(=O)c2ccccc2C2=C1CC(Cn1cc(C[Se]c3ccccc3)nn1)O2 (stereo not given)	–	2.8	620	290	1310	70	10	4.7	240	–	220	–	3.3	440	–	5.9	130	1.8	2.5	5.4	Ratio IC50 (OVCAR-8 [18]): 18.7; Ratio IC50 (L929 [19]): 8.8; Ratio IC50 [20]: 4.5; Ratio IC50 (L929 [22]): 2.1; Ratio IC50 (OVCAR-8 [23]): 6.2; Ratio IC50 (V79 [24]): 1.5; Ratio IC50 (SF-295 [17]): 2
C#Cc1cccc(NC2C3=C(OC2(C)C)c2ccccc2C(=O)C3=O)c1 (stereo not given)	1.68	–	2500	2040	2800	2530	10.7	9.6	1860	1480	2590	1.89	8.3	2160	1.45	–	260	1.1	1.3	1.5	–
